How the values were obtained:
Format in all cases: functional
Settings in all cases: route intraperitoneal
Mus musculus [1] = test: Estrogenic activity in albino CFLP-ICI strain 1 mouse assessed as change in uterus weight at 0.1 mg/kg, ip qd for three consecutive days measured 24 hrs post last dose (reference value: 6.9 +/- 0.7 mg)
Mus musculus [2] = test: Estrogenic activity in albino CFLP-ICI strain 1 mouse assessed as change in uterus weight at 10 mg/kg, ip qd for three consecutive days measured 24 hrs post last dose (reference value: 6.9 +/- 0.7 mg)
Mus musculus [3] = test: Estrogenic activity in albino CFLP-ICI strain 1 mouse assessed as uterine ratio at 0.1 mg/kg, ip qd for three consecutive days measured 24 hrs post last dose relative to body weight
Mus musculus [4] = test: Estrogenic activity in albino CFLP-ICI strain 1 mouse assessed as uterine ratio at 10 mg/kg, ip qd for three consecutive days measured 24 hrs post last dose relative to body weight
Mus musculus [5] = test: Potentiation of stilbesterol-induced estrogenic activity in albino CFLP-ICI strain 1 mouse assessed as change in uterus weight at 0.01 mg/kg, ip qd for three consecutive days measured 24 hrs post last dose relative to control
Method in brief: (§1)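 Mice received stilbestrol 0.01 mg/kg together with graded doses of spiro derivative, both in arachis oil, ip once daily at 10.00 h for three consecutive days; comparison group got stilbestrol alone. Killed by cervical dislocation 24 h after final dose. Uteri dissected free of fat, blotted and weighed. Uterine ratio = uterine weight (mg)/body weight (g) × 100; mean ± SE.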

Mus musculus [6] = test: Potentiation of stilbesterol-induced estrogenic activity in albino CFLP-ICI strain 1 mouse assessed as change in uterus weight at 10 mg/kg, ip qd for three consecutive days measured 24 hrs post last dose relative to control; method in brief: as §1
Mus musculus [7] = test: Potentiation of stilbesterol-induced estrogenic activity in albino CFLP-ICI strain 1 mouse assessed as change in uterus weight at 0.001 mg/kg, ip qd for three consecutive days measured 24 hrs post last dose relative to control; method in brief: as §1
Mus musculus [8] = test: Potentiation of stilbesterol-induced estrogenic activity in albino CFLP-ICI strain 1 mouse assessed as change in uterus weight at 0.1 mg/kg, ip qd for three consecutive days measured 24 hrs post last dose relative to control; method in brief: as §1
Mus musculus [9] = test: Potentiation of stilbesterol-induced estrogenic activity in albino CFLP-ICI strain 1 mouse assessed as uterine ratio at 0.01 mg/kg, ip qd for three consecutive days measured 24 hrs post last dose relative to body weight; method in brief: as §1
Mus musculus [10] = test: Potentiation of stilbesterol-induced estrogenic activity in albino CFLP-ICI strain 1 mouse assessed as uterine ratio at 10 mg/kg, ip qd for three consecutive days measured 24 hrs post last dose relative to body weight; method in brief: as §1
Mus musculus [11] = test: Potentiation of stilbesterol-induced estrogenic activity in albino CFLP-ICI strain 1 mouse assessed as uterine ratio at 0.001 mg/kg, ip qd for three consecutive days measured 24 hrs post last dose relative to body weight; method in brief: as §1
Mus musculus [12] = test: Potentiation of stilbesterol-induced estrogenic activity in albino CFLP-ICI strain 1 mouse assessed as uterine ratio at 0.1 mg/kg, ip qd for three consecutive days measured 24 hrs post last dose relative to body weight; method in brief: as §1
Mus musculus [13] = test: Estrogenic activity in albino CFLP-ICI strain 1 mouse assessed as change in uterus weight at 0.01 mg/kg, ip qd for three consecutive days measured 24 hrs post last dose (reference value: 6.9 +/- 0.7 mg)
Mus musculus [14] = test: Estrogenic activity in albino CFLP-ICI strain 1 mouse assessed as uterine ratio at 0.01 mg/kg, ip qd for three consecutive days measured 24 hrs post last dose relative to body weight

SMILES | Activity (Mus musculus [1]) [mg] | Activity (Mus musculus [2]) [mg] | Ratio (Mus musculus [3]) | Ratio (Mus musculus [4]) | Activity (Mus musculus [5]) [mg] | Activity (Mus musculus [6]) [mg] | Activity (Mus musculus [7]) [mg] | Activity (Mus musculus [8]) [mg] | Ratio (Mus musculus [9]) | Ratio (Mus musculus [10]) | Ratio (Mus musculus [11]) | Ratio (Mus musculus [12]) | Activity (Mus musculus [13]) [mg] | Ratio (Mus musculus [14])
O=C1CCC2(CC1)CCc1ccccc1C2=O | 10 | 6.9 | 78 | 64 | 37.1 | 36.5 | 29.9 | 30.7 | 377 | 293 | 306 | 293 |  | 
OC1CCC2(CC1)Cc1ccccc1C2O (configuration not stated) | 7.4 | 9.7 | 80 | 86 | 24.5 | 29.2 |  |  | 225 | 247 |  |  |  | 
CC/C(=C(/CC)c1ccc(O)cc1)c1ccc(O)cc1 [DIETHYLSTILBESTROL] |  |  |  |  |  |  |  |  |  |  |  |  | 17.5 | 167

From ChEMBL document CHEMBL3272049, “Estrogen potentiating activity of two spiro compounds having approximately similar molecular dimensions to stilbestrol” (1977)
